Results on two compounds are retold here after ChEMBL document CHEMBL5696442, “Discovery of type II inhibitors of TGFβ-activated kinase 1 (TAK1) and mitogen-activated protein kinase kinase kinase kinase 2 (MAP4K2)” (J Med Chem, 2015).

Activity calls are given as the source filed them. No cut-off for these calls is given here.

Experiment [1] has as its target T1, Serine/threonine-protein kinase Nek1 (Homo sapiens) (UniProt Q96PY6).
T1 sequence (whole entry): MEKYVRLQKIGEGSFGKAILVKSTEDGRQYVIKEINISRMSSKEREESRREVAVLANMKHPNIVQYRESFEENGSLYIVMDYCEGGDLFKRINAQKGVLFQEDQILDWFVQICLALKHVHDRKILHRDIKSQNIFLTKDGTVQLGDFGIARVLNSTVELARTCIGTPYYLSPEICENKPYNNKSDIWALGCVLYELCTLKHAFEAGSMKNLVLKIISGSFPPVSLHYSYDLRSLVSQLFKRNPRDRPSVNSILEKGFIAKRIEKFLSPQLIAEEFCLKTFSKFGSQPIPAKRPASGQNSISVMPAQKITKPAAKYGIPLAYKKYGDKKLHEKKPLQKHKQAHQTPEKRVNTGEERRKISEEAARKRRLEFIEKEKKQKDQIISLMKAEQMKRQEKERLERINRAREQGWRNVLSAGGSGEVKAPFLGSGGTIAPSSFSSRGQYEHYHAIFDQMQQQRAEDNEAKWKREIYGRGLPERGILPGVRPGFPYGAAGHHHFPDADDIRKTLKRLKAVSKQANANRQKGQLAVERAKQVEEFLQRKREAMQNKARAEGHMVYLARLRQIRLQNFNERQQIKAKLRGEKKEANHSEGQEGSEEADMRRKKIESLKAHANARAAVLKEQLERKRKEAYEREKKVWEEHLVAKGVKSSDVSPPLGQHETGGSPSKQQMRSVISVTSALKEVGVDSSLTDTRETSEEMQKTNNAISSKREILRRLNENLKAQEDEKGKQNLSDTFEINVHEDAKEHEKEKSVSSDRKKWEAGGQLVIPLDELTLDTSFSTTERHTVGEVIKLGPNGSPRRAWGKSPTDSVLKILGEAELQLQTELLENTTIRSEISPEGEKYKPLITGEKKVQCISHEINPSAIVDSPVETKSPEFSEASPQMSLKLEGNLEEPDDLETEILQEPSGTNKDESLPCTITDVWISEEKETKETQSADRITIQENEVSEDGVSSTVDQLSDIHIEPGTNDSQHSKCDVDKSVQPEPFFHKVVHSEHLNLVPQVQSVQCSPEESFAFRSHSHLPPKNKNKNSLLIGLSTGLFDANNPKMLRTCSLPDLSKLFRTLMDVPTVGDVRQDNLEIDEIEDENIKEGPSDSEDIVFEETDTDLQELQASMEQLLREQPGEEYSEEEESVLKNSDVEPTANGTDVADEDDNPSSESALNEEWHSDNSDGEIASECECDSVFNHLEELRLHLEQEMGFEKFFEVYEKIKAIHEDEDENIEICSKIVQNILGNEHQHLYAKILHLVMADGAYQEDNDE
Briefly: Inhibition of NEK1 (unknown origin) at 1 uM by Ambit Kinomescan binding assay relative to control; values are per cent of control.

Experiment [2] has as its target Ribosomal protein S6 kinase alpha-1 (Homo sapiens) (UniProt Q15418). Kind of experiment: Inhibition of RSK1 domain1 Lys2 labeling site harbouring DLKPENILLDEEGHIKLTDFGLSK in human A-375 cells at 5 uM by KiNativ Profiling analysis relative to control. It counts as cell-based. The procedure, abridged:
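Live A375 melanoma cells treated with compound at 5 or 0.5 μM, then lysed. Lysate kinases were labeled with a lysine-reactive ATP or ADP-biotin probe. Inhibition was read as protection of labeling sites from the probe.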

For experiment [3], the target named is T2, Serine/threonine-protein kinase ULK1 (Homo sapiens) (UniProt O75385).
T2 sequence (whole entry): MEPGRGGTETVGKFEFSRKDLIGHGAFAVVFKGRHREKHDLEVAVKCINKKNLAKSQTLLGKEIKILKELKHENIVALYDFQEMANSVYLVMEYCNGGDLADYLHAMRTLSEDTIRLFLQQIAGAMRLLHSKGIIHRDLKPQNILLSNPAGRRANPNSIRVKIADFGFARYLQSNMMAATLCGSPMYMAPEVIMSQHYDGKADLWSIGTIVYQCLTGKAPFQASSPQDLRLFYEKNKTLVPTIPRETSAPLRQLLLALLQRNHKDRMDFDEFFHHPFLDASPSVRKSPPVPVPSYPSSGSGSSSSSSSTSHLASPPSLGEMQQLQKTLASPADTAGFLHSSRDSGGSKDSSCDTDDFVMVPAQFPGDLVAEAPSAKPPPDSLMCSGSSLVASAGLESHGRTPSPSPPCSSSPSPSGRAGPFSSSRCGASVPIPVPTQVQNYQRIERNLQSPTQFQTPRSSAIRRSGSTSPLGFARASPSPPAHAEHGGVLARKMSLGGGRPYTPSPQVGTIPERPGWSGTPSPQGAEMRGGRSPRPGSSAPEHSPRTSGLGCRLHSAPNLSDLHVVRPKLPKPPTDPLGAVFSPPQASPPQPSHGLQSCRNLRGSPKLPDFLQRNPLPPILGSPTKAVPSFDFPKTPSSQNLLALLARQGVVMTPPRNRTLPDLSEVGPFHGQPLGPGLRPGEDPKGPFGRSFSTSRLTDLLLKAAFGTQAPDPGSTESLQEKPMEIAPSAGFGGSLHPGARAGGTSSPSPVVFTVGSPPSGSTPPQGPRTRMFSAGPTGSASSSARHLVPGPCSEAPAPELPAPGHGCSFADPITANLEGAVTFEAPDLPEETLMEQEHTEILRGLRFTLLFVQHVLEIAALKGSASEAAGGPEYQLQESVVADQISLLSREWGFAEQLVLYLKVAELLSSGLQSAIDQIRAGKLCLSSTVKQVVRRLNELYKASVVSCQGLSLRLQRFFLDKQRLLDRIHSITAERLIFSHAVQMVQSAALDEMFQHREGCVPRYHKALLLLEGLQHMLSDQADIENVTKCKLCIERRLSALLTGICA
Kind of experiment: Inhibition of ULK1 Lys2 labeling site in human A-375 cells at 0.5 uM by KiNativ Profiling analysis relative to control. The class given is cell-based.

In experiment [4] the target is Serine/threonine-protein kinase SMG1 (Homo sapiens) (UniProt Q96Q15). Briefly: Inhibition of SMG1 ATP labeling site in human Huh-7 cells at 1 uM by KiNativ Profiling analysis relative to control. The class given is cell-based.
For experiment [5], the target named is Ribosomal protein S6 kinase alpha-1 (Homo sapiens) (UniProt Q15418). Kind of experiment: Inhibition of C-terminal RPS6KA1 kinase domain 2 (unknown origin) at 10 uM by Ambit Kinomescan binding assay.
Chain of Ribosomal protein S6 kinase alpha-1 (Homo sapiens) (Q15418 whole entry, the tested form may be a part): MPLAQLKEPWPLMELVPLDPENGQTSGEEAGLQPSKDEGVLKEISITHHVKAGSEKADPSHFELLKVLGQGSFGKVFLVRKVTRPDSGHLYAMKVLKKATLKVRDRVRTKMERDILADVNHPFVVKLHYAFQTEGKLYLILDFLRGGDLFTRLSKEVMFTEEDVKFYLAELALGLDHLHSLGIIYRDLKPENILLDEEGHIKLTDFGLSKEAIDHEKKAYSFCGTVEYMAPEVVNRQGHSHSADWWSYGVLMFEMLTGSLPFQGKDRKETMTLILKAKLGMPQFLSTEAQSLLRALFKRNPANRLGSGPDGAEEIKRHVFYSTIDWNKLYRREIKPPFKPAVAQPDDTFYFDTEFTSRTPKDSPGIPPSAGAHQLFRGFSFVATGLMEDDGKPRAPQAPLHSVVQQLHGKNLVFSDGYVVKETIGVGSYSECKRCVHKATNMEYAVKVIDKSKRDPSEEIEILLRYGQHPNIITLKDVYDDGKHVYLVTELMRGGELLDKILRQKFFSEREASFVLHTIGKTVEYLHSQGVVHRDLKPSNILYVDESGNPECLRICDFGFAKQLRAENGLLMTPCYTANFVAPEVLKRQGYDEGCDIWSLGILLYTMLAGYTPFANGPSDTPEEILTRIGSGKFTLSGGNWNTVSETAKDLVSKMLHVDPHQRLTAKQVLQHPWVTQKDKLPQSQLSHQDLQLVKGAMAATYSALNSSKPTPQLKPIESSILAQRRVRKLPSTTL

Chain of Serine/threonine-protein kinase SMG1 (Homo sapiens) (Q96Q15 whole entry, the tested form may be a part): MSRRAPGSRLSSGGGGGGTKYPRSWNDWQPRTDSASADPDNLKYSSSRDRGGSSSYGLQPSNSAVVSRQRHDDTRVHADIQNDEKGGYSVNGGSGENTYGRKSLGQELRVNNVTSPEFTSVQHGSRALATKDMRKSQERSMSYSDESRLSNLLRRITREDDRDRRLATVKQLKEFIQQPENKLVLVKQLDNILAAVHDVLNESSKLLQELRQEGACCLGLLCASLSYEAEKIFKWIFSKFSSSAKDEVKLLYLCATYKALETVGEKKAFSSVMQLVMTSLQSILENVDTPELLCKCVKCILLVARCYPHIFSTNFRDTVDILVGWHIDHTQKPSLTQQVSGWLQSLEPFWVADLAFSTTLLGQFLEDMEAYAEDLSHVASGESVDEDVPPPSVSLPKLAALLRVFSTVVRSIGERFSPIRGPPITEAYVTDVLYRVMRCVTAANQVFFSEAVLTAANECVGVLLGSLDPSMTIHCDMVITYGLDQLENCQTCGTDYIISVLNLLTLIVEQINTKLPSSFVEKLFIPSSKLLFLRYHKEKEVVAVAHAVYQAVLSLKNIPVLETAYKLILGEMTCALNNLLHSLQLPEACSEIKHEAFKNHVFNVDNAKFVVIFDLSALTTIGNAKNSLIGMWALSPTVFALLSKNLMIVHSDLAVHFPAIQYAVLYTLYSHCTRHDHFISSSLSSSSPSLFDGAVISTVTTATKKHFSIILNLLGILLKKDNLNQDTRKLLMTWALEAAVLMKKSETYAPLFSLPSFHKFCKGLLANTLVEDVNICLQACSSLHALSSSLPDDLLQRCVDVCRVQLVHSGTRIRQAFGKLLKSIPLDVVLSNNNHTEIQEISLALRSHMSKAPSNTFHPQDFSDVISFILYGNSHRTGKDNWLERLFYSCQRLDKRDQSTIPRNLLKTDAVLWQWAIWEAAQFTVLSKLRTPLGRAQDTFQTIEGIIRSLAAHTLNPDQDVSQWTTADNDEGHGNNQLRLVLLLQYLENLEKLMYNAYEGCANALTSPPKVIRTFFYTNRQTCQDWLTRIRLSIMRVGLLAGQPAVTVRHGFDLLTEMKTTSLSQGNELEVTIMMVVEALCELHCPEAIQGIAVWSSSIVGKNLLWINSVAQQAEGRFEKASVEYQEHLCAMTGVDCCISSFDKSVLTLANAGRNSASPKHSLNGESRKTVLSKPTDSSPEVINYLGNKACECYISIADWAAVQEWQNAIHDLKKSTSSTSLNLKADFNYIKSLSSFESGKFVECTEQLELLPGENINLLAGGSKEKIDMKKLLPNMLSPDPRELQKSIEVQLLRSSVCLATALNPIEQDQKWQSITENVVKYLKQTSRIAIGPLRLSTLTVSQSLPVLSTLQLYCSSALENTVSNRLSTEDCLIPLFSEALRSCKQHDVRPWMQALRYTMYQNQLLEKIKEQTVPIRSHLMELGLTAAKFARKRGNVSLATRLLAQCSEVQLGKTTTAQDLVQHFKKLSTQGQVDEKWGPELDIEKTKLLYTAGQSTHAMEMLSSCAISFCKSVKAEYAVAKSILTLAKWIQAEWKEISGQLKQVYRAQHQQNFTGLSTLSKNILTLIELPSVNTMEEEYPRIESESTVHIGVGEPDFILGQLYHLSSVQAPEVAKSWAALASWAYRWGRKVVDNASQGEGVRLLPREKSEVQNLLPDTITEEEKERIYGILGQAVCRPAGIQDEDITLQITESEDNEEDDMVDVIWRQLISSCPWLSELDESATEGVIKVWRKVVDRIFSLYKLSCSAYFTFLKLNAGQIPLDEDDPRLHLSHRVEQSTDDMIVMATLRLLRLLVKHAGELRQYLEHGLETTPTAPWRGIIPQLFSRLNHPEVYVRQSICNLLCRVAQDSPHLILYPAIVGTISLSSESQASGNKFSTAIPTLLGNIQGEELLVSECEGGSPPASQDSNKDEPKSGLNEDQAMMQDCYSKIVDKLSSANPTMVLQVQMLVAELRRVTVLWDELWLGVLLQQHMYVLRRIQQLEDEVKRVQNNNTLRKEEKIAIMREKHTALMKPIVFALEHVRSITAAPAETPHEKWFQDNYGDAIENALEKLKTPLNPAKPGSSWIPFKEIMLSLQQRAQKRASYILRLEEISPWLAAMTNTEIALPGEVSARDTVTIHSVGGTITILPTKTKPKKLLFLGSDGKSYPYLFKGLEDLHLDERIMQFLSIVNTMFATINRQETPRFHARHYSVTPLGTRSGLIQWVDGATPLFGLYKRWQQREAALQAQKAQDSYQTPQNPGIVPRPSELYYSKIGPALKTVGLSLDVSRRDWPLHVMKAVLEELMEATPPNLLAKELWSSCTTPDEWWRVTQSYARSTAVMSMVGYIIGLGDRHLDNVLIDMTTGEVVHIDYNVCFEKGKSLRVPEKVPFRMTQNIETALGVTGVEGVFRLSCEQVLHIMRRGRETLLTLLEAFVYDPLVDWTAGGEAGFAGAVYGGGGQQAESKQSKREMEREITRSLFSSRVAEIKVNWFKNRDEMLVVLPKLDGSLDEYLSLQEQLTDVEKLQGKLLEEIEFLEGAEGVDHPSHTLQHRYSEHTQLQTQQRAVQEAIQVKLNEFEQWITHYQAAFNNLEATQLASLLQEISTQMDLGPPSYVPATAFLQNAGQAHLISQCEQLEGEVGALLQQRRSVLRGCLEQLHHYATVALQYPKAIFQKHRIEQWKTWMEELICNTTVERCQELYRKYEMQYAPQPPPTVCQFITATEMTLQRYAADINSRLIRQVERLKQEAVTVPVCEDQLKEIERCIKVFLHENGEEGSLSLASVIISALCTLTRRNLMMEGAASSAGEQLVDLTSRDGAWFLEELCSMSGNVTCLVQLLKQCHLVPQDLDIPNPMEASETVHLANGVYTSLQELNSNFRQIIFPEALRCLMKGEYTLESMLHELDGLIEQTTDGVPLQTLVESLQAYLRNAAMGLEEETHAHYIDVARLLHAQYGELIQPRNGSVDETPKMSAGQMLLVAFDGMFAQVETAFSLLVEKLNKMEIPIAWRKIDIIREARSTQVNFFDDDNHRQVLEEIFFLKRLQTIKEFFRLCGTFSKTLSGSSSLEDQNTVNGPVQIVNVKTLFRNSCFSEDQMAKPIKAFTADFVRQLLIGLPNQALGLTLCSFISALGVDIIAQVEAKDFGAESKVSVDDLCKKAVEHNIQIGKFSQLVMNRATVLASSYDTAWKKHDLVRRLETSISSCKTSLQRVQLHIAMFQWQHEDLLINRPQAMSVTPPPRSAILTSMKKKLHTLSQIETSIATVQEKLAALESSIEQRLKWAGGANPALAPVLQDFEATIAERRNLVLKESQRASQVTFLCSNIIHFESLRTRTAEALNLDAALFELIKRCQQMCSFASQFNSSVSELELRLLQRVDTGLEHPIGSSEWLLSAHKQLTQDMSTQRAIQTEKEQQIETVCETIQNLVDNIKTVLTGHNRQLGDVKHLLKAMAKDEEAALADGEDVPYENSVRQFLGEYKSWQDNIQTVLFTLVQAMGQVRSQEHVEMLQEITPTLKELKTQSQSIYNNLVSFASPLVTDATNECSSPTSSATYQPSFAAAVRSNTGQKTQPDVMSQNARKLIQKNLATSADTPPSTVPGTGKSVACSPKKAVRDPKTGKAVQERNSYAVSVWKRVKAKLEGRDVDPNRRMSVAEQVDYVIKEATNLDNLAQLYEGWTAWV

Consider `CCN1CCN(Cc2ccc(NC(=O)c3ccc(C)c(/C=C/c4cnc5[nH]ccc5c4OC)c3)cc2C(F)(F)F)CC1`, for which the residual activity in experiment [1] is 83%. The inhibition in experiment [2] is -4.9%.

As to `CCN1CCN(Cc2ccc(NC(=O)c3ccc(C)c(Oc4ccnc5[nH]ccc45)c3)cc2C(F)(F)F)CC1`, the inhibition was -6.3% in experiment [3] and 13% in experiment [4]. Moreover, the inhibition result in experiment [5] was “inactive”.

A word on the residual activity: it is the signal under treatment as a percentage of the control signal. The low end stands for little activity left, the high end for much activity left. As usually defined, the inhibition is the change of the read-out against control, counted positive when it falls.
